In ChEMBL document CHEMBL3877303 (J Med Chem, 2017) one finds GI50 and IC50 data, which are given here for 28 molecules.

Data set [1] addresses BCR/ABL p210 fusion protein (Homo sapiens, UniProt A1Z199). As to the kind of experiment: Inhibition of human BCR/ABL p210 fusion protein expressed in BAF3 cells assessed as growth inhibition measured after 72 hrs by CellTiter-Glo or CCK8 assay. The format is cell-based. The procedure, abridged: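 Seeded at 1 to 2.5×10^4 cells/mL with various compound concentrations, 72 h. Viability read by CellTiter-Glo luminescence or CCK-8 absorbance (450/655 nm), normalized to DMSO control, GI50 from curve fit, triplicate testing.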
(ATP-based viability assays read luminescence as a measure of living cells.)

A short description of data set [2]: Growth inhibition of mouse BAF3 cells measured after 72 hrs by CellTiter-Glo or CCK8 assay. It counts as cell-based. The procedure, abridged:
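Cells at 1 to 2.5×10^4 cells/mL were incubated with a range of compound concentrations for 72 h. Viability was read by CellTiter-Glo luminescence or CCK-8 absorbance (450/655 nm) and normalized to DMSO control. GI50 came from curve fitting, with triplicate testing.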

The target in data set [3] is T1, Mast/stem cell growth factor receptor Kit (Homo sapiens, UniProt P10721). As to conditions: BaF3.
Data set [4] addresses T1, Mast/stem cell growth factor receptor Kit. Kind of data set: Inhibition of recombinant C-terminal polyhistidine-tagged human c-KIT expressed in mammalian expression system using Tyr 06 peptide as substrate measured after 1hr by FRET based Z'Lyte assay.

T1 sequence (P10721 whole entry): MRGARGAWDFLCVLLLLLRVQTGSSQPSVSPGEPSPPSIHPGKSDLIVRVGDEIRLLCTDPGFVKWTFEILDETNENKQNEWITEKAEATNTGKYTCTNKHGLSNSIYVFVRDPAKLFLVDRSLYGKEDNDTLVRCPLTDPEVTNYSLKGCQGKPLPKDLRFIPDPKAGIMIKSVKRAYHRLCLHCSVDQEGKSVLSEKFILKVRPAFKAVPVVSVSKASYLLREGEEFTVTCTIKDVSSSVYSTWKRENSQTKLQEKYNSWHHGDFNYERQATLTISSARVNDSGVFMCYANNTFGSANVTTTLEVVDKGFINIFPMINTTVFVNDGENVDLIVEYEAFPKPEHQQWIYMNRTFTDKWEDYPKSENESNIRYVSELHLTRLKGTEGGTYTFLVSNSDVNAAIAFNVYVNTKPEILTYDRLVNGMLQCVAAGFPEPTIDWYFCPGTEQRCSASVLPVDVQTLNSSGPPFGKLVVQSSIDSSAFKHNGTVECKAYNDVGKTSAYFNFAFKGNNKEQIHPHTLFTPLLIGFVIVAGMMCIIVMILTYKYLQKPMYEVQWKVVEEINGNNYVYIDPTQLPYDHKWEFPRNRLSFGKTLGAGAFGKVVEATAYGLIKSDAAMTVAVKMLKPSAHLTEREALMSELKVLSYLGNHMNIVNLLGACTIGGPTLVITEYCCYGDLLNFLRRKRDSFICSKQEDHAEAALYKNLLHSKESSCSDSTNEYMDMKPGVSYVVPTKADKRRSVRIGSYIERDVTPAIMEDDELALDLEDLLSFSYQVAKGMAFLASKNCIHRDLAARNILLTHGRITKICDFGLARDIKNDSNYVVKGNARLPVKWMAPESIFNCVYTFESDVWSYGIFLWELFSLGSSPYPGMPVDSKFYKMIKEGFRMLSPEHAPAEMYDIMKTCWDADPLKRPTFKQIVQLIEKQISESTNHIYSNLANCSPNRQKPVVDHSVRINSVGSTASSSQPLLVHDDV
Chain of BCR/ABL p210 fusion protein (A1Z199 1-97): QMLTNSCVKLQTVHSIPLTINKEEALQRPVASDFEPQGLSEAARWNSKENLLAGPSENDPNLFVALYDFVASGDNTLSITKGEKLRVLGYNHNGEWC

For orientation: GI50 means the concentration giving 50% growth inhibition. Turning to `C=CC(=O)N1CCC(Oc2cc(NC(=O)c3ccc(CN4CCN(C)CC4)c(C(F)(F)F)c3)ccc2C)CC1`, the GI50 in data set [1] worked out at 427 nM. Besides, the concentration for 50% growth inhibition (GI50) at 72 h in data set [2] is > 10000 nM.
For orientation: IC50 means the point on the concentration scale where inhibition reaches its midpoint. For the molecule `Cc1cncc(C(=O)N2CCC(Oc3cc(NC(=O)c4ccc(CN5CCN(C)CC5)c(C(F)(F)F)c4)ccc3C)CC2)c1`, the GI50 in data set [3] was determined as 28 nM; in data set [1], 79 nM. In data set [2], this molecule yielded a GI50 at 72 h of 800 nM. For the same molecule, the IC50 in data set [4] came out at 214 nM.
Regarding `Cc1ccc(NC(=O)c2ccc(CN3CCN(C)CC3)c(C(F)(F)F)c2)cc1OC1CCN(S(=O)(=O)c2ccccc2)CC1`, the GI50 in data set [3] worked out at 600 nM; in data set [1], 4770 nM. For the same molecule, halving of growth in data set [2] (GI50 at 72 h) required 5100 nM.
The matching figures for `CCC(=O)N1CCC(Oc2cc(NC(=O)c3ccc(CN4CCN(C)CC4)c(C(F)(F)F)c3)ccc2C)CC1`: 300 nM, 998 nM and > 10000 nM.
For `Cc1ccc(NC(=O)c2ccc(CN3CCN(C)CC3)c(C(F)(F)F)c2)cc1OC1CCN(C(=O)CN(C)C)CC1`, in that order: 1630 nM, 3070 nM and > 10000 nM.
The matching figures for `Cc1ccc(NC(=O)c2ccc(CN3CCN(C)CC3)c(C(F)(F)F)c2)cc1OC1CCN(C(=O)c2cccnc2Cl)CC1`: 62 nM, 2760 nM and 2720 nM.
In the case of `Cc1ccc(NC(=O)c2ccc(CN3CCN(C)CC3)c(C(F)(F)F)c2)cc1OC1CCN(C(=O)c2ccoc2)CC1`, the GI50 amounted to 270 nM in data set [3] and 153 nM in data set [1]. In addition, the GI50 at 72 h in data set [2] was > 10000 nM.
For `Cc1ccc(NC(=O)c2ccc(CN3CCN(C)CC3)c(C(F)(F)F)c2)cc1OCC1CN(C(=O)c2cccnc2)C1`, the GI50 in data set [3] was determined as 2860 nM; in data set [1] it was 5400 nM. In data set [2], this molecule showed a GI50 at 72 h of 1070 nM.
Regarding `Cc1ccc(NC(=O)c2ccc(CN3CCN(C)CC3)c(C(F)(F)F)c2)cc1OC1CCN(C(=O)c2cnccc2C)CC1`, the GI50 in data set [3] is 210 nM; in data set [1], 203 nM. The same molecule showed a concentration for 50% growth inhibition (GI50) at 72 h in data set [2] of 2680 nM. In addition, the IC50 in data set [4] was 336 nM.
Consider `Cc1ccc(NC(=O)c2ccc(CN3CCN(C)CC3)c(C(F)(F)F)c2)cc1OCC1CCN(C(=O)c2cccnc2)C1` (configuration not stated), for which the GI50 came out at 3820 nM in data set [3] and 4940 nM in data set [1]. The GI50 at 72 h in data set [2] stood at 3980 nM.
As to `COc1ccc(NC(=O)c2ccc(CN3CCN(C)CC3)c(C(F)(F)F)c2)cc1OC1CCN(C(=O)c2cccnc2)CC1`, the figures for the GI50 in data set [3] and in data set [1] were > 10000 nM and 8410 nM, respectively. In addition, the GI50 at 72 h in data set [2] is > 10000 nM.
For `Cc1ccc(NC(=O)c2ccc(CN3CCN(C)CC3)c(C(F)(F)F)c2)cc1OC1CCN(C(=O)c2cnc(N)nc2)CC1`, the GI50 in data set [3] came out at 200 nM; in data set [1] it was 168 nM. Further, in data set [2], the GI50 at 72 h is > 10000 nM.
Regarding `Cc1ccc(NC(=O)c2ccc(CN3CCN(C)CC3)c(C(F)(F)F)c2)cc1OCCNC(=O)c1cccnc1`, the GI50 in data set [3] worked out at 3300 nM; in data set [1], 1550 nM. Besides, in data set [2], the GI50 at 72 h is > 10000 nM.
The matching figures for `CN1CCN(Cc2ccc(C(=O)Nc3ccc(Cl)c(OC4CCN(C(=O)c5cccnc5)CC4)c3)cc2C(F)(F)F)CC1`: 340 nM, 253 nM and > 10000 nM.
On to `Cc1ccc(NC(=O)c2ccc(CN3CCN(C)CC3)c(C(F)(F)F)c2)cc1OC1CCN(c2ncccn2)CC1`, for which the values for the GI50 in data set [3] and in data set [1] were 2500 nM and 3220 nM, respectively. Besides, halving of growth in data set [2] (GI50 at 72 h) required 8100 nM.
As to `Cc1ccc(NC(=O)c2ccc(CN3CCN(C)CC3)c(C(F)(F)F)c2)cc1OC1CCN(C(=O)c2ccccn2)CC1`, the figures for the GI50 in data set [3] and in data set [1] were 200 nM and 72 nM, respectively. Moreover, in data set [2], the GI50 at 72 h was > 10000 nM. Moreover, the IC50 in data set [4] turned out to be 644 nM.
Consider `Cc1ccc(NC(=O)c2ccc(CN3CCN(C)CC3)c(C(F)(F)F)c2)cc1OC1CCN(C(=O)c2ccccc2)CC1`, for which the GI50 in data set [3] turned out to be 550 nM; in data set [1], 635 nM. This molecule also registered a GI50 at 72 h in data set [2] of 4730 nM.
As to `Cc1ccc(NC(=O)c2ccc(CN3CCN(C)CC3)c(C(F)(F)F)c2)cc1OC1CCN(C(=O)c2ccncc2)CC1`, the results for the GI50 in data set [3] and in data set [1] were 170 nM and 88 nM, respectively. For the same molecule, in data set [2], the GI50 at 72 h is > 10000 nM. For the same molecule, the IC50 in data set [4] amounted to 256 nM.
As to `Cc1ccc(NC(=O)c2ccc(CN3CCN(C)CC3)cc2)cc1OC1CCN(C(=O)c2cccnc2)CC1`, the GI50 was > 5000 nM in data set [3] and 8780 nM in data set [1]. Also, the GI50 at 72 h in data set [2] was > 10000 nM.
Consider `Cc1ccc(NC(=O)c2ccc(CN3CCN(C)CC3)c(C(F)(F)F)c2)cc1OC1CCN(C(=O)c2ccc(=O)[nH]c2)CC1`, for which the GI50 in data set [3] stood at 1600 nM; in data set [1], 1970 nM. Also, in data set [2], the GI50 at 72 h is > 10000 nM.
With `Cc1ccc(NC(=O)c2ccc(CN3CCN(C)CC3)c(C(F)(F)F)c2)cc1OC1CCN(C(=O)c2cnc3ccccc3c2)CC1`, the GI50 in data set [3] stood at 320 nM; in data set [1], 86 nM. The same molecule had a GI50 at 72 h in data set [2] of 1300 nM.
For `Cc1ccc(NC(=O)c2ccc(CN3CCN(C)CC3)c(C(F)(F)F)c2)cc1OC1CCN(C(=O)c2cccnc2)CC1`, in that order: 220 nM, 164 nM and > 10000 nM.
For `Cc1ccc(NC(=O)c2ccc(CN3CCN(C)CC3)c(C(F)(F)F)c2)cc1OC1CCN(C(=O)c2cncc(Cl)c2)CC1`, in that order: 37 nM, 219 nM and 2870 nM.
With `COc1cc2ncnc(N3CCC(Oc4cc(NC(=O)c5ccc(CN6CCN(C)CC6)c(C(F)(F)F)c5)ccc4C)CC3)c2cc1OC`, the GI50 in data set [3] turned out to be 190 nM; in data set [1] it was 773 nM. Besides, halving of growth in data set [2] (GI50 at 72 h) required 1200 nM.
For `Cc1ccc(NC(=O)c2ccc(CN3CCN(C)CC3)c(C(F)(F)F)c2)cc1OC1CCN(C(=O)c2ccsc2)CC1`, in that order: 26 nM, 135 nM and 1480 nM.
For `Cc1ccc(NC(=O)c2ccc(CN3CCN(C)CC3)c(C(F)(F)F)c2)cc1OC1CCN(C(=O)c2cccnc2C)CC1`, in that order: 370 nM, 2210 nM and 540 nM.
For `Cc1ccc(NC(=O)c2ccc(CN3CCN(C)CC3)c(C(F)(F)F)c2)cc1OC1CCN(C(=O)c2cccnc2F)CC1`, in that order: 63 nM, 2000 nM and 1520 nM.
On to `Cc1ccc(NC(=O)c2ccc(CN3CCN(C)CC3)c(C(F)(F)F)c2)cc1OC1CCN(C(=O)Cc2cccnc2)CC1`, for which the figures for the GI50 in data set [3] and in data set [1] were 780 nM and 5520 nM, respectively. This molecule displayed a GI50 at 72 h in data set [2] of 6490 nM.
